Reference: ChEMBL document CHEMBL1137208, “2-(1-adamantyl)-4-(thio)chromenone-6-carboxylic acids: potent reversible inhibitors of human steroid sulfatase” (J Med Chem, 2004)

Tests used:
Steryl-sulfatase [1] = target: T1, Steryl-sulfatase (Homo sapiens, UniProt P08842); experiment: Inhibitory activity against human steroid sulfatase
T1 sequence (P08842 whole entry): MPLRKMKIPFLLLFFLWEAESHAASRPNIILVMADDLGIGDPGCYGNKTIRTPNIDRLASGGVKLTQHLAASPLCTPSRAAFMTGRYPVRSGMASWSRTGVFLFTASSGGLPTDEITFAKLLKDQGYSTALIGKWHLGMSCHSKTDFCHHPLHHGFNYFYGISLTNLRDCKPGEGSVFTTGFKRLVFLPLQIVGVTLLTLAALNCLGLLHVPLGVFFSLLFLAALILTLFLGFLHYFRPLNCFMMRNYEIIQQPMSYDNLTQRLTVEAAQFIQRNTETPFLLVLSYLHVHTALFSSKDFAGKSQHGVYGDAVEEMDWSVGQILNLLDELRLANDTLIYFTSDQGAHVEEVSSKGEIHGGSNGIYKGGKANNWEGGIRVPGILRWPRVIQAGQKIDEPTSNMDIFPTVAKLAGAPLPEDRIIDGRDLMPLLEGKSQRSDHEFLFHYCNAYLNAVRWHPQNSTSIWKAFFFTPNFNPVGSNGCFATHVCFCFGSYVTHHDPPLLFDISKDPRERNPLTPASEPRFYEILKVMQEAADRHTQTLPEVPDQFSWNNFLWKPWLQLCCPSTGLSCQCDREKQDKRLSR
Outline: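 Highly purified human STS from stably transfected recombinant CHO cells (purity >95%). Substrate 0.5 mM 4-methylumbelliferyl sulfate, pH 7.5, 37 °C. 4-Methylumbelliferone formed was read by fluorescence after alkalization. Inhibitors were added at graded concentrations from ethanol stocks (final ethanol ≤2%). Ki came from turnover at several substrate and inhibitor levels, using a Hanes plot and a Km/Vmax vs I replot.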

Steryl-sulfatase [2] = target: T1, Steryl-sulfatase; experiment: Inhibitory activity against human steroid sulfatase over-expressed in CHO cells; format: functional, cell-based
Outline: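 Live CHO cells stably expressing human STS, 30 000/well, adhered overnight in phenol red-free RPMI 1640 with 10% FCS. Cells were treated with graded inhibitor for 24 h. Medium was then replaced with the same concentrations plus 0.5 mM 4-MUS for 4 h at 37 °C. Supernatant was stopped at pH 10.4 and read at ex 355/em 460 nm. Signal was normalized to sulforhodamine B protein. Triplicates; IC50 is 50% inhibition.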

`NS(=O)(=O)Oc1ccc2oc(C34CC5CC(CC(C5)C3)C4)cc(=O)c2c1` showed a Ki (Steryl-sulfatase [1]) of 0.19 µM and an IC50 (Steryl-sulfatase [2]) of 0.026 µM.

For `NC(=O)c1ccc2oc(C34CC5CC(CC(C5)C3)C4)cc(=O)c2c1`, the Ki (Steryl-sulfatase [1]) was > 50 µM and the IC50 (Steryl-sulfatase [2]) was > 30 µM.

In the case of `O=C(O)c1ccc2oc(C34CC5CC(CC(C5)C3)C4)cc(=O)c2c1`, the Ki (Steryl-sulfatase [1]) is reported as 0.5 µM and the IC50 (Steryl-sulfatase [2]) is reported as 9.4 µM.

With `COC(=O)c1ccc2oc(C34CC5CC(CC(C5)C3)C4)cc(=O)c2c1` the Ki (Steryl-sulfatase [1]) was > 50 µM and the IC50 (Steryl-sulfatase [2]) was > 30 µM.

`O=C(O)c1ccc2sc(C34CC5CC(CC(C5)C3)C4)cc(=O)c2c1` gave a Ki (Steryl-sulfatase [1]) of 0.53 µM and an IC50 (Steryl-sulfatase [2]) of 0.18 µM.

In the case of `O=C(CO)c1ccc2oc(C34CC5CC(CC(C5)C3)C4)cc(=O)c2c1`, the Ki (Steryl-sulfatase [1]) is reported as 3.2 µM and the IC50 (Steryl-sulfatase [2]) is reported as > 30 µM.

`O=C(O)C(=O)c1ccc2oc(C34CC5CC(CC(C5)C3)C4)cc(=O)c2c1` was tested, and the Ki (Steryl-sulfatase [1]) was 2.2 µM and the IC50 (Steryl-sulfatase [2]) was 12.3 µM.

`O=Cc1ccc2oc(C34CC5CC(CC(C5)C3)C4)cc(=O)c2c1` was tested, and the Ki (Steryl-sulfatase [1]) was > 20 µM and the IC50 (Steryl-sulfatase [2]) was > 30 µM.

In the case of `NS(=O)(=O)Oc1ccc2sc(C34CC5CC(CC(C5)C3)C4)cc(=O)c2c1`, the Ki (Steryl-sulfatase [1]) is reported as 0.21 µM and the IC50 (Steryl-sulfatase [2]) is reported as 0.024 µM.

With `N#Cc1ccc2sc(C34CC5CC(CC(C5)C3)C4)cc(=O)c2c1` the Ki (Steryl-sulfatase [1]) was > 50 µM and the IC50 (Steryl-sulfatase [2]) was > 30 µM.

`O=C(O)Cc1ccc2oc(C34CC5CC(CC(C5)C3)C4)cc(=O)c2c1` was tested, and the Ki (Steryl-sulfatase [1]) was > 50 µM and the IC50 (Steryl-sulfatase [2]) was > 30 µM.

With `O=c1cc(C23CC4CC(CC(C4)C2)C3)oc2ccc(CO)cc12` the Ki (Steryl-sulfatase [1]) was 32 µM and the IC50 (Steryl-sulfatase [2]) was ~30 µM.

`C[C@]12CC[C@@H]3c4ccc(OS(N)(=O)=O)cc4CC[C@H]3[C@@H]1CCC2=O` [EMATE] showed an IC50 (Steryl-sulfatase [2]) of 0.02 µM.
